The target of series [1] is Acetyl-CoA carboxylase (Homo sapiens, UniProt Q13085+O00763). Kind of series: Inhibition of human ACC1/2-mediated malonyl-CoA synthesis. In kind it is protein assay. The method in brief:
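Partially purified human liver ACC enzymes; read-out is malonyl-CoA synthesis by ACC1/2; IC50 taken as mean of at least two independent experiments.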

Series [2] can be described thus: Metabolic stability in human liver microsomes assessed as compound remaining after 15 mins. Type of series: ADME, Microsome. To be noted: read-out: Stability. The method in brief: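 Compound at […] incubated 15 min at 37 °C with human liver microsomes at 1 mg protein/mL. Cofactors: 1.5 mM glucose-6-phosphate, 0.16 mM NADP, 1 U/mL G6P dehydrogenase. Buffer: 250 mM phosphate, 2.4 mM MgCl2, 69 mM KCl. Parent measured by LC-MS/MS; % remaining relative to 0 min.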
For orientation: Liver microsomes are a subcellular fraction often used to study metabolism.

Series [3] in a line: Permeability by PAMPA method. In kind it is ADME. Conditions: read-out: permeability. The method in brief:
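Parallel artificial membrane permeation at pH 6.2; effective permeability Pe reported in 10^-6 cm/s.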

Series [4] is described as follows: Inhibition of human ACC in HepG2 cells assessed as decrease in fatty acid synthesis by [14C]acetate incorporation assay. In kind it is cell-based. In outline:
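HepG2 cells; fatty acid synthesis followed as loss of [14C]acetate incorporation into cellular lipids; IC50 derived.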

Usually IC50 stands for the midpoint of a concentration-inhibition curve. Higher therefore signals a need for much substance. For orientation: pIC50 means −log10 of the IC50, conventionally taken in molar units.

pIC50: −log10 of the molar value.

With `CC(=O)N1CCC(C(=O)N2CCC(N3CCN(C(=O)c4cc(-c5ccccc5)nc(-c5ccc6c(c5)c(C)cn6C)c4)CC3)CC2)CC1`, the IC50 in series [1] stood at 127 nM. As to `CC(=O)N1CCC(C(=O)N2CCC(N3CCN(C(=O)c4cc(-c5ccccc5)nc(-c5ccc6[nH]c(C)c(C)c6c5)c4)CC3)CC2)CC1`, the IC50 in series [1] amounted to 33 nM. Besides, the remaining at 0.25 h in series [2] was 99%. As to `CC(=O)N1CCC(C(=O)N2CCC(N3CCN(C(=O)c4cc(-c5ccccc5)nc(-c5ccc6c(c5)c(C)c(C)n6C)c4)CC3)CC2)CC1`, the IC50 in series [1] came to 105 nM. Take `CCc1c(C)[nH]c2ccc(-c3cc(C(=O)N4CCN(C5CCN(C(=O)C6CCN(C(C)=O)CC6)CC5)CC4)cc(-c4ccccc4)n3)cc12`: the IC50 in series [1] was found to be 169 nM. Same read-out and setting: for `CC(=O)N1CCC(C(=O)N2CCC(N3CCN(C(=O)c4cc(-c5ccccc5)nc(-c5ccc6[nH]c(C)c(C#N)c6c5)c4)CC3)CC2)CC1` the value was 9.7 nM; for `CC(=O)N1CCC(C(=O)N2CCC(N3CCN(C(=O)c4cc(-c5ccccc5)nc(-c5ccc6[nH]c(CN(C)C)c(C)c6c5)c4)CC3)CC2)CC1`, 8.4 nM; for `CC(=O)N1CCC(C(=O)N2CCC(N3CCN(C(=O)c4cc(-c5ccc(C(F)(F)F)cc5)nc(-c5ccc6[nH]ccc6c5)c4)CC3)CC2)CC1`, 72 nM. In series [1], `CC(=O)N1CCC(C(=O)N2CCC(N3CCN(C(=O)c4cc(-c5ccc(C)c(F)c5)nc(-c5ccc6[nH]ccc6c5)c4)CC3)CC2)CC1` had a half-inhibitory concentration (IC50) of 49 nM.

`COc1ccc(-c2cc(C(=O)N3CCN(C4CCN(C(=O)C5CCN(C(C)=O)CC5)CC4)CC3)cc(-c3ccc4[nH]ccc4c3)n2)cc1OC`: the IC50 in series [1] came to 30 nM. The compound `CC(=O)N1CCC(C(=O)N2CCC(N3CCN(C(=O)c4cc(-c5ccccc5)nc(-c5ccc6c(ccn6C)c5)c4)CC3)CC2)CC1` gave a half-maximal inhibitory concentration (IC50) in series [1] of 69 nM. The remaining at 0.25 h in series [2] stood at 85%. As to `CC(=O)N1CCC(C(=O)N2CCC(N3CCN(C(=O)c4cc(-c5ccccc5)nc(-c5ccc6[nH]c(C)cc6c5)c4)CC3)CC2)CC1`, the IC50 in series [1] is 59 nM. As to `CC(=O)N1CCC(C(=O)N2CCC(N3CCN(C(=O)c4cc(-c5ccccc5)nc(-c5ccc6[nH]cc(C)c6c5)c4)CC3)CC2)CC1`, the concentration for half-maximal inhibition (IC50) in series [1] turned out to be 36 nM. In addition, the remaining at 0.25 h in series [2] was 72%. In series [1], `CC(=O)N1CCC(C(=O)N2CCC(N3CCN(C(=O)c4cc(-c5ccccc5)nc(-c5ccc6c(c5)cc(C)n6C)c4)CC3)CC2)CC1` registered a 50% inhibitory concentration (IC50) of 117 nM. The same measure, in the same setting: the result for `CC(=O)N1CCC(C(=O)N2CCC(N3CCN(C(=O)c4cc(-c5ccccc5)nc(-c5ccc6cn[nH]c6c5)c4)CC3)CC2)CC1` reads 57 nM. As for `CC(=O)N1CCC(C(=O)N2CCC(N3CCN(C(=O)c4cc(-c5ccccc5)nc(-c5ccc6c(c5)CC(=O)N6)c4)CC3)CC2)CC1`, in series [1], the IC50 stood at 54 nM. This IC50 and that of the compound before are within 1.5-fold of each other. Turning to `CC(=O)N1CCC(C(=O)N2CCC(N3CCN(C(=O)c4cc(-c5cccc(F)c5)nc(-c5ccc6[nH]ccc6c5)c4)CC3)CC2)CC1`, the Papp in series [3] worked out at 19.9 ×10⁻⁶ cm/s. In addition, the IC50 in series [1] amounted to 33 nM.

On to `CC(=O)N1CCC(C(=O)N2CCC(N3CCN(C(=O)c4cc(-c5ccc(F)cc5)nc(-c5ccc6[nH]ccc6c5)c4)CC3)CC2)CC1`, for which the Papp in series [3] came to 44.3 ×10⁻⁶ cm/s. Moreover, the IC50 in series [1] was 48 nM. Turning to `CC(=O)N1CCC(C(=O)N2CCC(N3CCN(C(=O)c4cc(-c5cccc(C)c5)nc(-c5ccc6[nH]ccc6c5)c4)CC3)CC2)CC1`, the Papp in series [3] came to 28.1 ×10⁻⁶ cm/s. This compound registered an IC50 in series [1] of 37 nM. With `CC(=O)N1CCC(C(=O)N2CCC(N3CCN(C(=O)c4cc(-c5ccc(C)cc5)nc(-c5ccc6[nH]ccc6c5)c4)CC3)CC2)CC1`, in series [3], the Papp was found to be 39.8 ×10⁻⁶ cm/s. In addition, the half-maximal inhibitory concentration (IC50) in series [1] is on record as 30 nM. In turn, `COc1cccc(-c2cc(C(=O)N3CCN(C4CCN(C(=O)C5CCN(C(C)=O)CC5)CC4)CC3)cc(-c3ccc4[nH]ccc4c3)n2)c1` registered an IC50 in series [1] of 32 nM. Take `COc1ccc(-c2cc(C(=O)N3CCN(C4CCN(C(=O)C5CCN(C(C)=O)CC5)CC4)CC3)cc(-c3ccc4[nH]ccc4c3)n2)cc1`: in series [3], the Papp was 21.5 ×10⁻⁶ cm/s. The IC50 in series [1] came out at 21 nM. With `CC(=O)N1CCC(C(=O)N2CCC(N3CCN(C(=O)c4cc(-c5cccc(C(F)(F)F)c5)nc(-c5ccc6[nH]ccc6c5)c4)CC3)CC2)CC1`, in series [1], the IC50 is 100 nM. As to `CC(=O)N1CCC(C(=O)N2CCC(N3CCN(C(=O)c4cc(-c5ccccc5)nc(-c5ccc(C(N)=O)cc5)c4)CC3)CC2)CC1`, in series [1], the concentration for half-maximal inhibition (IC50) is 80 nM. Regarding `CC(=O)N1CCC(C(=O)N2CCC(N3CCN(C(=O)c4cc(-c5ccccc5)nc(-c5ccc(CCO)cc5)c4)CC3)CC2)CC1`, the 50% inhibitory concentration (IC50) in series [1] stood at 27 nM. For the same compound, the negative logarithm of the IC50 (pIC50) in series [4] was 5.79. `CC(=O)N1CCC(C(=O)N2CCC(N3CCN(C(=O)c4cc(-c5ccccc5)nc(-c5ccc(CC(=O)O)cc5)c4)CC3)CC2)CC1` returned a 50% inhibitory concentration (IC50) in series [1] of 75 nM. In series [1], `CC(=O)N1CCC(C(=O)N2CCC(N3CCN(C(=O)c4cc(-c5ccccc5)nc(-c5ccc(OCCO)cc5)c4)CC3)CC2)CC1` returned an IC50 of 47 nM.

Compound `CC(=O)N1CCC(C(=O)N2CCC(N3CCN(C(=O)c4cc(-c5ccccc5)nc(-c5ccc(CCCO)cc5)c4)CC3)CC2)CC1` registered a 50% inhibitory concentration (IC50) in series [1] of 70 nM. The IC50 values of the last two compounds are within 1.5-fold of each other. Consider `CC(=O)N1CCC(C(=O)N2CCC(N3CCN(C(=O)c4cc(-c5ccccc5)nc(-c5ccc6[nH]ccc6c5)c4)CC3)CC2)CC1`, for which the Papp in series [3] was found to be 46.5 ×10⁻⁶ cm/s. In series [1], the IC50 was found to be 55 nM. Besides, the remaining at 0.25 h in series [2] came to 64%.

For `CC(=O)N1CCC(C(=O)N2CCC(N3CCN(C(=O)c4cc(-c5ccccc5)nc(-c5ccc6cc[nH]c6c5)c4)CC3)CC2)CC1`, the half-maximal inhibitory concentration (IC50) in series [1] came to 47 nM. In other words, the double-digit nanomolar range. The same measure, in the same setting: the result for `CC(=O)N1CCC(C(=O)N2CCC(N3CCN(C(=O)c4cc(-c5ccccc5)nc(-c5ccc6[nH]ncc6c5)c4)CC3)CC2)CC1` reads 42 nM; that for `CC(=O)N1CCC(C(=O)N2CCC(N3CCN(C(=O)c4cc(-c5ccccc5)nc(-c5ccc(O)cc5)c4)CC3)CC2)CC1`, 47 nM. The same measure, in the same setting: for `CC(=O)N1CCC(C(=O)N2CCC(N3CCN(C(=O)c4cc(-c5ccccc5)nc(-c5cccc(CO)c5)c4)CC3)CC2)CC1` the value was 47 nM. On the same count and under the same terms, for `CC(=O)N1CCC(C(=O)N2CCC(N3CCN(C(=O)c4cc(-c5ccccc5)nc(-c5ccc(CO)cc5)c4)CC3)CC2)CC1` the value was 42 nM.

The values are drawn from ChEMBL document CHEMBL1177759, “Design and synthesis of disubstituted (4-piperidinyl)-piperazine derivatives as potent acetyl-CoA carboxylase inhibitors” (Bioorg Med Chem Lett, 2010).
